# Data from ChEMBL document CHEMBL1126650, “Synthesis and structure-activity relationships of novel benzimidazole and imidazo[4,5-b]pyridine acid derivatives as thromboxane A2 receptor antagonists” (J Med Chem, 1993).
# pKi: −log10 of the molar value.
# What was measured:
# [1] = target: T1, Thromboxane A2 receptor (Homo sapiens) (UniProt P21731); assay: In vitro for percent inhibition against TXA2 / PGH-2 receptor using [125I]PTA-OH in human platelets at 10 e-5 M
# T1 sequence (whole entry): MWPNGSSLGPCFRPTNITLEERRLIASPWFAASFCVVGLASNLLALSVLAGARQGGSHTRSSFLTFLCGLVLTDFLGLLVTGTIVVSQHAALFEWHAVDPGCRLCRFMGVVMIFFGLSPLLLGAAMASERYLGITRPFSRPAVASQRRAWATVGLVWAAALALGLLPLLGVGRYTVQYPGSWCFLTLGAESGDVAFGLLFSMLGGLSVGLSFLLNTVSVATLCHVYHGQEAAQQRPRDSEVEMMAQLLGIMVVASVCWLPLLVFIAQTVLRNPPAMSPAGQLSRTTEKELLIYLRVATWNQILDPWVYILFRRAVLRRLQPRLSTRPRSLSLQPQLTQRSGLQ
# In short: (§1)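 Washed human platelets from volunteer blood drawn into EDTA 5 mM and indomethacin 20 µM (final); PRP at 200 g, pellet at 2000 g. 5 × 10^7 platelets incubated 30 min at 37 °C with 0.1 nM [125I]PTA-OH in Tris/NaCl/dextrose/indomethacin buffer, pH 7.4. Screening at 10^-7 and 10^-5 M. Filtration, gamma counting. Nonspecific binding set by a tetrahydrocarbazole-acetic acid antagonist. Triplicate.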
# [2] = target: T1, Thromboxane A2 receptor (Homo sapiens); assay: Tested in vitro for percent inhibition against TXA2 / PGH-2 receptor using [125I]PTA-OH in human platelets at 10 e-7 M; in short: as §1
# Cavia porcellus [3] = assay: In vivo inhibition of […]- epoxymethano-PGH2 (1 uM) induced platelet aggregation of guinea pig platelet-rich plasma (PRP) 1 hr after per os administration at 1 mg/kg po; type: functional
# In short: (§2)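 Guinea pigs dosed orally. Platelet-rich plasma taken 1 h later and aggregation triggered with 11,9-epoxymethano-PGH2 (U-IPA) at 1 µM.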
# Cavia porcellus [4] = assay: In vivo inhibition of […]- epoxymethano-PGH2 (1 uM) induced platelet aggregation of guinea pig platelet-rich plasma (PRP) 1 hr after per os administration at 0.3 mg/kg po; type: functional; in short: as §2
# Thromboxane A2 receptor = target: T2, Thromboxane A2 receptor (Homo sapiens, UniProt P21731); assay: Tested in vitro for inhibition constant against TXA2 / PGH-2 receptor using [125I]PTA-OH binding affinity to human platelets
# T2 sequence (P21731 whole entry): T1 sequence (whole entry)
SMILES,inhibition [1],inhibition [2],inhibition in vivo at 1 mg/kg (Cavia porcellus [3]),inhibition in vivo at 0.3 mg/kg (Cavia porcellus [4]),pKi (Thromboxane A2 receptor)
O=C(O)CCCSc1nc2cc(F)ccc2n1Cc1ccc(Cl)cc1,93%,8%,–,–,–
CC(C)(CC(=O)O)Cc1nc2cc(Cl)ccc2n1Cc1ccc(Br)cc1F,95%,74%,–,–,–
CC(C)(CC(=O)O)Cc1nc2cc(Br)ccc2n1Cc1ccc(Cl)cc1,67%,38%,–,–,–
CC(C)(CC(=O)O)Cc1nc2cc(Cl)cnc2n1Cc1ccc(Cl)cc1 [MIPITROBAN],100%,97%,81%,44%,7.68
CSc1ccc(Cn2c(CC(C)(C)CC(=O)O)nc3cc(F)ccc32)cc1,100%,100%,–,–,–
CC(C)(CC(=O)O)Cc1nc2ccccc2n1Cc1ccc([N+](=O)[O-])cc1,100%,83%,–,–,–
CC(C)(CC(=O)O)Cc1nc2cc(F)ccc2n1Cc1ccc(S(C)(=O)=O)cc1,100%,100%,–,–,–
CC(C)(CC(=O)O)Cc1nc2ccccc2n1Cc1cccc(C(F)(F)F)c1,100%,49%,–,–,–
CC(C)(CC(=O)O)Cc1nc2cc(Cl)ccc2n1Cc1ccc(Cl)cc1F,87%,77%,–,–,–
CC(Sc1nc2cc(F)ccc2n1Cc1ccc(Cl)cc1)C(=O)O (stereo not given),83%,9%,–,–,–
CCC(C)(CC(=O)O)Cc1nc2ccccc2n1Cc1ccc(Cl)cc1 (stereo not given),100%,57%,–,–,–
Cc1ccc(Cn2c(CC(C)(C)CC(=O)O)nc3ccccc32)cc1,100%,52%,–,–,–
COc1ccc(Cn2c(CC(C)(C)CC(=O)O)nc3cc(F)ccc32)cc1,100%,79%,–,–,8.40
O=C(O)CCCSc1nc2cc(Cl)cnc2n1Cc1ccc(Cl)cc1,39%,6%,–,–,–
CC(C)(CC(N)=O)Cc1nc2ccccc2n1Cc1ccc(Cl)cc1,90%,7%,–,–,–
CC(C)(CC(=O)O)Cc1nc2ccccc2n1Cc1ccc(Br)cc1,96%,86%,–,–,7.80
O=C(O)CC1(Cc2nc3cc(F)ccc3n2Cc2ccc(Cl)cc2)CCCCC1,98%,0%,–,–,6.06
CC(C)(CC(=O)O)Cc1nc2cc(F)ccc2n1Cc1ccc(Cl)cc1F,77%,58%,–,–,–
O=C(O)[C@H]1CCC[C@@H]1c1nc2cc(F)ccc2n1Cc1ccc(Cl)cc1,100%,37%,–,–,6.85
CC(C)(Sc1nc2cc(Cl)cnc2n1Cc1ccc(Cl)cc1)C(=O)O,100%,30%,–,–,–

SMILES,inhibition [1],inhibition [2],inhibition in vivo at 1 mg/kg (Cavia porcellus [3]),inhibition in vivo at 0.3 mg/kg (Cavia porcellus [4]),pKi (Thromboxane A2 receptor)
CC(C)(CC(=O)O)Cc1nc2cc(Cl)ccc2n1Cc1ccc(Cl)cc1,99%,74%,–,–,–
CC(C)(CC(=O)O)Cc1nc2cc(F)ccc2n1Cc1ccc(Br)cc1,95%,92%,–,–,7.92
CC(C)(CC(=O)O)Cc1nc2ccccc2n1Cc1ccc(F)cc1,100%,66%,–,–,–
O=C(O)CCCSc1nc2cccnc2n1Cc1ccc(Cl)cc1,64%,27%,–,–,–
COc1ccc(Cn2c(CC(C)(C)CC(=O)O)nc3cc(Cl)ccc32)cc1,100%,95%,–,–,7.70
CC(C)(CC(=O)O)Cc1nc2cc(F)ccc2n1Cc1ccc(Br)cc1F,100%,98%,–,–,–
CSc1ccc(Cn2c(CC(C)(C)CC(=O)O)nc3cc(Cl)ccc32)cc1,89%,87%,–,–,8.22
CC(C)(CC(=O)O)Cc1nc2ccccc2n1Cc1ccc(Cl)cc1,100%,85%,–,–,–
O=C(O)CCc1nc2cc(F)ccc2n1Cc1ccc(Cl)cc1,64%,0%,–,–,5.25
CC(C)(Sc1nc2cc(F)ccc2n1Cc1ccc(Cl)cc1)C(=O)O,83%,3%,–,–,6.17
CC(C)(CC(=O)O)Cc1nc2cccnc2n1Cc1ccc(Cl)cc1,62%,41%,–,–,7.41
CC(C)(CC(=O)O)Cc1nc2ccccc2n1Cc1ccc(O)cc1,96%,50%,–,–,–
CSc1ccc(Cn2c(CC(C)(C)CC(=O)O)nc3cc(Cl)cnc32)cc1,87%,82%,–,–,8.15
CCC(CC)(CC(=O)O)Cc1nc2ccccc2n1Cc1ccc(Cl)cc1,97%,35%,–,–,6.80
CC(CC(=O)O)Cc1nc2ccccc2n1Cc1ccc(Cl)cc1 (stereo not given),100%,10%,–,–,–
O=C(O)CC1CCCc2c1n(Cc1ccc(Cl)cc1)c1ccc(F)cc21 (stereo not given),100%,100%,–,–,7.82
CC(C)(Cc1nc2cc(F)ccc2n1Cc1ccc(Cl)cc1)C(=O)O,50%,0%,–,–,5.77
CC(C)(CC(=O)O)Cc1nc2cc(Cl)ccc2n1Cc1ccc(Br)cc1,100%,98%,–,–,–
O=C(O)CCCSc1nc2cc(Cl)cnc2n1Cc1ccc(Br)cc1F,60%,24%,–,–,–
CC(C)(CC(=O)O)Cc1nc2cc(F)ccc2n1Cc1ccc(Cl)c(Cl)c1,92%,89%,–,–,–

SMILES,inhibition [1],inhibition [2],inhibition in vivo at 1 mg/kg (Cavia porcellus [3]),inhibition in vivo at 0.3 mg/kg (Cavia porcellus [4]),pKi (Thromboxane A2 receptor)
COc1ccc2c(c1)nc(CC(C)(C)CC(=O)O)n2Cc1ccc(Cl)cc1,100%,44%,–,–,–
CC(C)(CC(=O)O)Cc1nc2ccccc2n1Cc1ccc(Br)cc1F,99%,88%,–,–,7.96
CC(C)(CC#N)Cc1nc2ccccc2n1Cc1ccc(Cl)cc1,0%,0%,–,–,–
CC(C)(CC(=O)O)Cc1nc2cc(Cl)ccc2n1Cc1ccc(Cl)c(Cl)c1,92%,71%,–,–,7.92
CC(C)(CC(=O)O)Cc1nc2cc(F)ccc2n1Cc1ccc(Cl)cc1,100%,94%,–,–,8.11
COc1ccc(Cn2c(CC(C)(C)CC(=O)O)nc3ccccc32)cc1,100%,89%,–,–,–
CC(C)(CC(=O)O)Cc1nc2ccccc2n1Cc1ccccc1,95%,13%,–,–,–
O=C(O)CC1(Cc2nc3cc(F)ccc3n2Cc2ccc(Cl)cc2)CC1,98%,80%,–,–,7.28
O=C(O)CC1(Cc2nc3cc(F)ccc3n2Cc2ccc(Cl)cc2)CCCC1,100%,71%,–,–,–
CC(C)(CC(=O)O)c1nc2ccccc2n1Cc1ccc(Cl)cc1,28%,0%,–,–,–
O=C(O)CCCCSc1nc2cc(F)ccc2n1Cc1ccc(Cl)cc1,100%,28%,–,–,–
O=C(O)[C@@H]1CC=CC[C@@H]1c1nc2cc(F)ccc2n1Cc1ccc(Cl)cc1,96%,15%,–,–,6.29
O=C(O)CC(Cc1nc2ccccc2n1Cc1ccc(Cl)cc1)c1ccccc1 (stereo not given),17%,0%,–,–,–
O=C(O)COc1ccc(CCNS(=O)(=O)c2ccccc2)cc1,95%,13%,–,–,–
CC(C)(CC(=O)O)Cc1nc2cc(Cl)ccc2n1Cc1ccc(S(C)(=O)=O)cc1,82%,69%,–,–,–
CC(C)(CC(=O)O)Cc1nc2cc(Cl)c(Cl)cc2n1Cc1ccc(Cl)cc1,100%,14%,–,–,–
CC(C)(CCC(=O)O)Cc1nc2cc(F)ccc2n1Cc1ccc(Cl)cc1,87%,56%,–,–,7.64
O=C(O)[C@H]1CC[C@@H]1c1nc2cc(F)ccc2n1Cc1ccc(Cl)cc1,97%,2%,–,–,6.09
